HTR2A ag – mouse HTR2A agonism via beta-arrestin recruitment | P35363 | CHO-K1 mHTR2A beta-arrestin complementation, luminescence; percent of 30 µM serotonin response | activation, % at 7.6 µM | 360,000 compounds, 0.66% hits | AID 624169;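 active = activation above a run cutoff, the mean activation of all tested compounds plus 3 SD, cut at about 14% in these data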;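 note: 0% = plate median of compound wells and 100% = 30 µM serotonin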
APJ antag – antagonists of human APJ apelin receptor | inhibition, % at 20 µM | CHO-K1 APJ beta-arrestin complementation, luminescence | AID 2521 | P35414 | 330,000 compounds, 0.32% hits;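 active = inhibition above about 40% at 20 µM, limit read from the data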;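 note: cells challenged with 10 nM apelin-13 agonist together with compound; plate controls were apelin-13 plus DMSO wells for no effect and DMSO wells lacking apelin-13 for full effect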
Target sequence (P35414 whole entry, looked up): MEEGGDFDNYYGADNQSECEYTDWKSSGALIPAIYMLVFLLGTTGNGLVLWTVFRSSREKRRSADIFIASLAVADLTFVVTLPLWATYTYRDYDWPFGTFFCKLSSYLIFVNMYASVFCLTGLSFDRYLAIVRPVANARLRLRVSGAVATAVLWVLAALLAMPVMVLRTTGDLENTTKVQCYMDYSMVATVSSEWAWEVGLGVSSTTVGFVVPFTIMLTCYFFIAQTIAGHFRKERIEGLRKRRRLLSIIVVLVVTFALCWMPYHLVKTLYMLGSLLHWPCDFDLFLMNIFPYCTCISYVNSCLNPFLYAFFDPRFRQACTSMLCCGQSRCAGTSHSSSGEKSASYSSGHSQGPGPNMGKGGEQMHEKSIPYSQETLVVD
NTR1 ag – NTR1 (human) agonism | P30989 | activation, % at 20 µM | AID 493036 | NTR1-U2OS beta-arrestin-GFP spot imaging, agonist mode | 330,000 compounds, 0.17% hits;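 active = activation at or above 40% of the spot to cytoplasm intensity ratio, with at least 20 cells analyzed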;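 note: 0% = DMSO without peptide and 100% = 100 nM NTR1 peptide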
CCR6 antag – antagonists of human CCR6 receptor. P51684. CHO-K1 CCR6 PathHunter beta-arrestin, luminescence, CCL20-stimulated. inhibition, % at 20 µM. 340,000 compounds, 0.49% hits. AID 493098;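 active = compounds whose inhibition of the agonist-driven luminescence signal at 20 µM reaches about 50%, limit read from the data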;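 note: cells stimulated with CCL20 at 14 nM final; plate controls were DMSO with CCL20 for no effect and DMSO without agonist for full effect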
APJ ag – activates the human apelin receptor APJ; P35414; CHO-K1 APJ PathHunter beta-arrestin, luminescence; 0% DMSO wells, 100% apelin; activation, % at 20 µM; 330,000 compounds, 0.11% hits; AID 2520;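 active = activation more than six SD over the plate average, tested at 20 µM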;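 note: 0% = DMSO alone and 100% = apelin-13 at 10 nM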
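assay system = CHO-K1 APJ beta-arrestin complementation cell line | input = cell density 1000 per well | dosing = compound 20 µM once, DMSO 1% | timing = compound 90 min 25 °C, reagent 1 h | measured by = luminescence from split beta-galactosidase complementation, Galacton Star/Emerald II substrate | read-out basis = APJ agonist activity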
CXCR6 inh – blocks human CXCR6 beta-arrestin recruitment | O00574 | CHO-K1 PathHunter CXCR6 beta-arrestin, luminescence | inhibition, % at 20 µM | 360,000 compounds, 0.36% hits; in the data active = inhibition above about 34%, passing the limit was not always enough;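 note: antagonist mode with CXCL16 agonist at 10 nM final; 0% = 10 nM CXCL16 with DMSO and 100% = unstimulated wells without agonist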
* marks the source's active call; other numbers are inactive results; . = no result shown. Shown are actives, neighbours in structure and some others; about 1.5% of the full set was active somewhere.

SMILES | HTR2A ag | APJ antag | NTR1 ag | CCR6 antag | APJ ag | CXCR6 inh
CCOC(=O)c1nnn(-c2nonc2N)c1CN1CCCCCC1 | 1 | -7 | 0 | 104* | -3 | 3
NS(=O)(=O)c1ccc(NCc2cc(Cl)ccc2OCc2ccccc2F)cc1 | -6 | -5 | 10 | 54* | -3 | -12
O=C(COc1ccccc1F)Nc1ccc(S(=O)(=O)Nc2nccs2)cc1 | 2 | 5 | 0 | 23 | 0 | -4
N#CC1=C(N)C2=CCCC[C@H]2[C@H](c2ccc(Br)cc2)C1(C#N)C#N | -1 | . | . | 68* | . | 46*
COc1ccc(OC)c(C(C(=O)NC2CCCCC2)N(C(=O)c2ccccn2)c2cccnc2)c1 (centres undefined) | -1 | 9 | -1 | 9 | 0 | -2
Cc1cc2cc(CCNC(=O)CCCc3ccccc3)c(=O)[nH]c2cc1C | 7 | 11 | 2 | 3 | -1 | 3
O=[N+]([O-])c1ccc(O)c(/C=N/Nc2nn[nH]n2)c1 | -9 | 14 | 0 | . | -3 | 44*
CCCC(=O)Nc1nnc(-c2ccc(Cl)s2)o1 | 27* | 8 | -2 | 1 | -3 | -5
CCN1C(=O)/C(=C/C=C2\C=CN(CC)c3ccccc32)SC1=S | 1 | . | . | 53* | . | 34
O=C1C2C(C(=O)N1/N=C/c1cc(Br)cc([N+](=O)[O-])c1O)C1C=CC2C12CC2 (centres undefined) | 0 | 36 | -2 | 52* | -3 | 24
O=C1c2cccc3c([N+](=O)[O-])ccc(c23)C(=O)N1c1nccs1 | 0 | 27 | -3 | 73* | 0 | 43*
COc1ccc(NC(=O)C2Cc3c(-c4ccc(NC(C)=O)cc4)ccnc3O2)cn1 (centres undefined) | 2 | . | . | . | . | -8
COc1ccc(N2C(=O)CC(Sc3nnnn3-c3ccc(F)cc3)C2=O)cc1 (centres undefined) | 4 | -34 | 2 | 96* | -2 | 102*
CN(C(=O)c1ccccc1C(=O)OCC(=O)c1ccc(F)c(F)c1)C1CCCCC1 | -5 | 13 | 1 | 10 | -5 | -10
Cn1c(=O)c(=O)n(C)c2cc(S(=O)(=O)NCCOc3ccccc3Cl)ccc21 | -1 | 40* | 1 | 11 | -4 | 4
COc1ccccc1-c1ccc2c(c1)C(C)(Cc1ccccc1C#N)C(=O)N2 (centres undefined) | 7 | . | . | . | . | 5
O=C(C#Cc1ccccc1)c1ccc([N+](=O)[O-])cc1 | 6 | 12 | -4 | 55* | 2 | 71*
Nc1c(C(=O)NC2CC2)sc2nc3c(c(-c4ccco4)c12)CC/C3=C/c1ccco1 | 5 | . | . | 51* | . | 24
O=C1CCCN1c1ccc(N2CCCC2=O)cc1 | -1 | 6 | 1 | 3 | -2 | -3
COc1ccc(Nc2nnc(-c3ccc(N4CCOCC4)c([N+](=O)[O-])c3)c3ccccc23)cc1 | 31* | . | . | 23 | . | 11
CC[n+]1c(/C=C/c2ccc(N(C)C)cc2)ccc2ccccc21 | -2 | . | . | 55* | . | 39
CC1(C)Oc2ccc3ccc(=O)oc3c2/C(=C/Nc2ccc(O)cc2)C1=O | 5 | -3 | 25 | 21 | -1 | 5
COc1cccc(NC(=O)CCNC(=O)c2ccccc2Cl)c1 | 0 | 3 | 0 | -3 | -3 | -3
Cc1cccc(C)c1N=C1C(=O)Nc2ccccc21 | -3 | 16 | 0 | 6 | 0 | 1
COc1ccc(NC(=O)[C@@H](NC(N)=O)C(C)C)cc1Cl | -4 | -1 | -2 | 4 | -3 | -7
SMILES | HTR2A ag | APJ antag | NTR1 ag | CCR6 antag | APJ ag | CXCR6 inh
Cc1cc(OCC(=O)NCc2ccccn2)c2c(C)c(Cc3ccccc3)c(=O)oc2c1 | -5 | 20 | 6 | 28 | -3 | 10
O=C(C(=O)N1CCN(c2ccccc2F)CC1)c1ccccc1 | -3 | . | . | . | . | .
Cc1cc(CN2CCN(CC(=O)Nc3cc(C(F)(F)F)ccc3-n3cncn3)CC2)no1 | -5 | -2 | 5 | 3 | -2 | -6
O=C(NC(=S)N(CCCCO)C1CCCCC1)c1sc2ccccc2c1Cl | 3 | 31 | 3 | 67* | -5 | 18
Cc1cc(C)c(S(=O)(=O)N2CCN(c3ccccn3)CC2)c(C)c1 | -4 | 9 | 4 | 11 | -3 | -10
CSCCC(NC(N)=O)C(=O)Nc1cccc(C#N)c1 (centres undefined) | -1 | -33 | 0 | -3 | -3 | -1
CCOC(=O)c1c(NC(=O)C(NCCN(C)C)c2ccccc2)sc2c1CCCC2 (centres undefined) | -7 | 35 | 8 | 54* | -7 | 31
O=C1N=c2ccccc2=C1c1sc(Nc2ccc(O)cc2)nc1O | -6 | . | . | 57* | . | 50*
Oc1csc(Cc2nc(-c3ccc4ccccc4c3)cs2)n1 | 6 | 35 | 4 | 56* | -7 | 28
O=C(c1ccc(-c2ccccc2)cc1)N1CCN(c2nc3ccccc3o2)CC1 | 3 | . | . | 7 | . | -2
Cc1cccc(Cl)c1NC(=O)N1CCCN(c2nc3ccc(Cl)cc3s2)CC1 | 7 | -33 | 0 | -1 | 4 | -1
O=C1Nc2ccc(Br)cc2/C1=N\N=C\C1=C(N2CCOCC2)C(=C/c2ccccc2)/CC1 | -3 | . | . | 55* | . | 41*
CN(CC(=O)Nc1c(Cl)cccc1Cl)C(=O)c1cc(S(=O)(=O)N(C)C)ccc1N1CCCC1 | -1 | -8 | 1 | 8 | -4 | 0
CCCCNc1cc(=O)n(C)c(=O)n1C | 15* | 3 | 2 | -4 | -4 | 4
Cc1ccccc1C(=O)NC(=S)Nc1ccc(S(=O)(=O)N2CCN(C)CC2)cc1 | -8 | 5 | 0 | 61* | -4 | 19
Cc1ccc(Nc2ccc3nonc3c2[N+](=O)[O-])cc1 | 7 | 2 | 1 | -5 | -1 | -6
CC(=O)Nc1ccc(S(=O)(=O)NCCC(=O)Nc2ccc(C)c(F)c2)cc1 | -6 | 21 | 0 | 16 | -3 | 5
O=C(CCC(=O)Nc1ccc(F)cc1)N/N=C/c1cc([N+](=O)[O-])ccc1O | -3 | 21 | 2 | 62* | -9 | 11
C=C(CN(C)C)C(=O)c1cc(OC)c(OC)cc1OC | 1 | . | . | 63* | . | 38*
COC(=O)c1c(NC(=O)CSc2ncn[nH]2)sc(C)c1C | 5 | -5 | 4 | . | -3 | -2
COc1ccc(C2CC(c3cccc(C(F)(F)F)c3)=NN2c2ccc(S(N)(=O)=O)cc2)cc1 (centres undefined) | -2 | . | 17 | 24 | . | -3
O=C(c1ccccc1)N1CCN(c2ccc([N+](=O)[O-])c(NCC3CCCO3)c2)CC1 (centres undefined) | 4 | 17 | 3 | 3 | -1 | 5
O=C(C[n+]1cn(C(F)F)c2ccccc21)c1ccc(OC(F)F)cc1 | 5 | -86 | 4 | -11 | 18* | -13
